From ChEMBL document CHEMBL1155720, “Antioxidant principles from Bauhinia tarapotensis” (J Nat Prod, 2001) come the findings set out here.

What all share (assay type): functional
Experiment [1] in a line: Antioxidant activity assessed as trolox equivalents of ABTS radical scavenging activity by TEAC assay. The method, boiled down:
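ABTS•+ made from 7 mM ABTS in water with 2.45 mM potassium persulfate, kept 12 h in the dark at room temperature. Diluted in PBS pH 7.4 to A734 0.70 and equilibrated at 30 °C. Samples in methanol at 0.3–2 mM, 10 µL added to 1 mL ABTS•+. Percent inhibition of A734 measured against a methanol blank, in triplicate, and plotted against concentration. TEAC is the Trolox concentration giving the same inhibition as 1 mM compound.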

A short description of experiment [2]: Antioxidant activity against beta-carotene and linoleic acid assessed asbleaching of beta-carotene at 120 mins by autooxidation assay. An outline of the steps:
(§1)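 β-carotene bleaching (Pratt method): linolenic acid 20 mg and Tween 20 200 mg plus β-carotene 2 mg in 10 mL CHCl3. CHCl3 removed, then 50 mL oxygen-saturated distilled water added. Samples oxidized at 50 °C for 3 h, A470 read at intervals. AA = 100[1 − (A0 − At)/(A00 − A0t)], comparing absorbance at start and at time t with and without compound.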

The nature of experiment [3]: Antioxidant activity against beta-carotene and linoleic acid assessed asbleaching of beta-carotene at 60 mins by autooxidation assay. An outline of the steps: as §1
Experiment [4] deals with Radical scavenging activity. Briefly: Antioxidant activity assessed as DPPH free radical scavenging activity after 30 mins. An outline of the steps: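 Pure compound in methanol, 30 µL added to 3 mL of 0.004% DPPH in MeOH. A517 read after 30 min and percent inhibition calculated. IC50 is the concentration scavenging 50% of DPPH radical.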

Structures are written as SMILES.

Consider `O=C(O)c1c[nH]c2ccccc12`, for which the values for the Activity in experiment [1], in experiment [2] and in experiment [3] were 0.092, -6.5 and -10.1, respectively.

`C[C@@H]1O[C@@H](OC[C@H]2O[C@@H](Oc3c(-c4ccc(O)c(O)c4)oc4cc(O)cc(O)c4c3=O)[C@H](O)[C@@H](O)[C@@H]2O)[C@H](O)[C@H](O)[C@H]1O`: the Activity in experiment [1] is 2.42.

A word on the IC50: it is the concentration needed to halve the response being measured. With `COc1cc([C@H]2OC[C@]3(O[C@@H]4O[C@H](CO)[C@@H](O)[C@H](O)[C@H]4O)[C@@H](c4ccc(O)c(OC)c4)OC[C@H]23)ccc1O`, the Activity in experiment [1] came out at 0.935; in experiment [2], 8.5; in experiment [3], 10.7. The IC50 in experiment [4] amounted to 20.3 µM.

As to `O=C(O)/C=C/c1ccc(O)c(O)c1`, in experiment [1], the Activity is 1.26.

For `C[C@@H]1O[C@@H](O[C@@H]2[C@@H](O)[C@H](OCCc3ccc(O)c(O)c3)O[C@H](COC(=O)/C=C/c3ccc(O)c(O)c3)[C@H]2O)[C@H](O)[C@H](O)[C@H]1O` [ISOACTEOSIDE], the results for the Activity in experiment [1], in experiment [2] and in experiment [3] were 1.23, 7.2 and 24.6, respectively. In experiment [4], the IC50 was determined as 1.3 µM.

Take `O=C1C=C[C@H](O)C[C@@]1(O)CCO` (relative stereo): the Activity in experiment [1] turned out to be 0.076; in experiment [2] it was 9.7; in experiment [3] it was 43.

`Cc1cc(C(C)(C)C)c(O)c(C(C)(C)C)c1`: the Activity in experiment [2] was 62.5; in experiment [3], 63.9.

Turning to `O=C(/C=C/c1ccc(O)c(O)c1)OCC(O)(CO)C(O)C(=O)O` (stereo not drawn), the Activity in experiment [1] is 0.484; in experiment [2] it was 20.5; in experiment [3], 25.2.

Take `O=c1cc(-c2ccc(O[C@@H]3O[C@H](CO)[C@@H](O)[C@H](O)[C@H]3O)c(O)c2)oc2cc(O)cc(O)c12`: the Activity in experiment [1] stood at 0.445; in experiment [2], 10; in experiment [3] it was 16.2.

As for `COc1cc([C@@H]2c3cc(O)c(OC)cc3C[C@H](CO)[C@H]2CO[C@@H]2O[C@H](CO)[C@@H](O)[C@H](O)[C@H]2O)ccc1O`, the Activity in experiment [1] is 0.826; in experiment [2], -6.2; in experiment [3] it was -10. The IC50 in experiment [4] is 10.5 µM.
